Source: ChEMBL document CHEMBL4017509, “A Dual Modulator of Farnesoid X Receptor and Soluble Epoxide Hydrolase To Counter Nonalcoholic Steatohepatitis” (J Med Chem, 2017)
Activity calls are given as the source filed them. The rule behind the calls is not given here.

What was measured:
[1] = Half life in C57BL/6JRj mouse at 10 mg/kg, po measured up to 480 mins post dose by LC-MS analysis; assay type: ADME, organism-based; details: in vivo
Method in brief: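 Male C57BL/6JRj mice (23−26 g), six dosed once orally at 10 mg/kg in water with 1% HPMC/Tween 80 (99:1), three vehicle. Tail-vein blood (20 μL) at 15, 30, 60, 120, 240 and 480 min, last by retro-orbital puncture. Blood spiked, acetonitrile precipitation with griseofulvin internal standard, LC−MS on phenyl-hexyl column. Noncompartmental PK analysis.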

[2] = target: T1, Bile acid receptor (Homo sapiens) (UniProt Q96RI1); assay: Transactivation of human FXR expressed in human HeLa cells co-expressing BSEP at 50 uM after 24 hrs by dual-glo luciferase reporter gene assay relative to GW4064; assay type: cell-based
T1 sequence (whole entry): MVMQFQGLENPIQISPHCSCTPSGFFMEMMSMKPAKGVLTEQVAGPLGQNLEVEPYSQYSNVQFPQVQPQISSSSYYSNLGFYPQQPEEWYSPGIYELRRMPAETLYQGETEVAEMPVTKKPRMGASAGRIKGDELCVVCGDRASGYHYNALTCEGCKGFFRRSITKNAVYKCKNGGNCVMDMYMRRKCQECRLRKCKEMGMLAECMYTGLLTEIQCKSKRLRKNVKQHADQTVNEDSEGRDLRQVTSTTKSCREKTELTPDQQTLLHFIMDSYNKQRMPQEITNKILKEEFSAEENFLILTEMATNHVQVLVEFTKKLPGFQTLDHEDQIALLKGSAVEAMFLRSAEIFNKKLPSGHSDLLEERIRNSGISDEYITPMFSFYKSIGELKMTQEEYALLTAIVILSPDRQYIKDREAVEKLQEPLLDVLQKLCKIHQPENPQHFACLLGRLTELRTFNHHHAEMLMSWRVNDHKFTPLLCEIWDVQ
Method in brief: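 HeLa cells in DMEM/10% FCS at 37 °C, 5% CO2; switched to 0.5% charcoal-stripped FCS before calcium phosphate co-transfection with pcDNA3-hFXR, pSG5-hRXR, BSEP promoter–firefly luciferase reporter and pRL-SV40 renilla. Compound in 0.1% DMSO, phenol red-free medium, 24 h.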

[3] = target: Nuclear receptor subfamily 1 group I member 2 (Homo sapiens, UniProt O75469); assay: Transactivation of human GAL4-fused PXR ligand binding domain expressed in […] cells at 10 uM after 12 to 14 hrs by dual-glo luciferase reporter gene assay; assay type: cell-based
Sequence of Nuclear receptor subfamily 1 group I member 2 (O75469 whole entry, the tested form may be a part): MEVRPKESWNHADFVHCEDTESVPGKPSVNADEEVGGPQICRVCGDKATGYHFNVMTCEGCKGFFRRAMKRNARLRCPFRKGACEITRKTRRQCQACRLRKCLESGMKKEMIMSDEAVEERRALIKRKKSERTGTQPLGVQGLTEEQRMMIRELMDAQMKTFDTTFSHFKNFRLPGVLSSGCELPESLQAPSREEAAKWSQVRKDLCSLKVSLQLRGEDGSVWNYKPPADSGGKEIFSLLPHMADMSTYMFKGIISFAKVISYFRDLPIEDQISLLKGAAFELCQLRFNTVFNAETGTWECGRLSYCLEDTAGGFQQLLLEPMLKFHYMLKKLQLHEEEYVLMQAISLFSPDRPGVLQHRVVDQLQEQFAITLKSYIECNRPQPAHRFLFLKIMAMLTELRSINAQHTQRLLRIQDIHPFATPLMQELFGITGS
Method in brief: (§1)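 HEK293T cells in DMEM/10% FCS, Opti-MEM before Lipofectamine LTX transfection with pFR-Luc reporter, pRL-SV40 and pFA-CMV GAL4–LBD plasmid. 5 h later compound in 0.1% DMSO, Opti-MEM, overnight (12−14 h). Dual luciferase; firefly/renilla ×1000 = RLU, fold over DMSO control; triplicates, ≥3 independent repeats.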

[4] = Metabolic stability in Sprague-Dawley rat liver microsomes assessed as compound remaining at 10 uM after 60 mins by HPLC analysis; assay type: ADME, microsome; details: read-out: Stability
[5] = target: Retinoic acid receptor beta (Homo sapiens) (UniProt P10826); assay: Transactivation of human GAL4-fused RARbeta ligand binding domain expressed in […] cells at 10 uM after 12 to 14 hrs by dual-glo luciferase reporter gene assay; assay type: cell-based; method in brief: as §1
Sequence of Retinoic acid receptor beta (Homo sapiens) (P10826 whole entry, the tested form may be a part): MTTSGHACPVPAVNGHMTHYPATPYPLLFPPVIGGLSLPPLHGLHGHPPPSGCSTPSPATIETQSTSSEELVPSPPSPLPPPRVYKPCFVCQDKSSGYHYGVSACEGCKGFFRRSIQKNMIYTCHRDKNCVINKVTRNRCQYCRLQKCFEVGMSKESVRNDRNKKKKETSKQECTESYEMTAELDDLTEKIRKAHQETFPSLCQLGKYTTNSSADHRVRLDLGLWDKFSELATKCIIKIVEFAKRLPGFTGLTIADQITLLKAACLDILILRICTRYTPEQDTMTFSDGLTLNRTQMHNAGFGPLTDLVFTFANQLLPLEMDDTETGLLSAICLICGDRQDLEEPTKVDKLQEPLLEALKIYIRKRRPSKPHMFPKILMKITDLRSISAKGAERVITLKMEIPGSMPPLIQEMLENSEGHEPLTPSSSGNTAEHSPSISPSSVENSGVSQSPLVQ

[6] = target: T2, Bifunctional epoxide hydrolase 2 (Homo sapiens) (UniProt P34913); details: 0.01 uM
T2 sequence (whole entry): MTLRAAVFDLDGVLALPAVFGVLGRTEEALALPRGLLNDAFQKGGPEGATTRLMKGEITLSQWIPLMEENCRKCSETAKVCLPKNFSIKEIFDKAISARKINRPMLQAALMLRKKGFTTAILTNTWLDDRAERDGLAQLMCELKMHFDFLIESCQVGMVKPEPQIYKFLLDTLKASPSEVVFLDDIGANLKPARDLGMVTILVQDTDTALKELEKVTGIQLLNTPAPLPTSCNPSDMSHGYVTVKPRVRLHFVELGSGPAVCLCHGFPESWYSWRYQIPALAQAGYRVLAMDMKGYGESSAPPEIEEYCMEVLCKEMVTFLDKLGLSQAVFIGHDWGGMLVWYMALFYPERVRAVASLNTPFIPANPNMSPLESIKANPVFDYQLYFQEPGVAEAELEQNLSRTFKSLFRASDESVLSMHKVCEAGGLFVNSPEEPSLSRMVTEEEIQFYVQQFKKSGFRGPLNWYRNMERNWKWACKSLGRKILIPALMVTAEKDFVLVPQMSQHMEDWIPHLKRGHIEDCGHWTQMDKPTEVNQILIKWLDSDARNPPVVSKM

For CC(C)(C)c1ccc(C(=O)NCc2ccc(NS(C)(=O)=O)cc2Cl)cc1, the half-life [1] was 42 min, the Emax [2] was 35% and the Activity [3] was “Not Active”. For the same compound, the remaining at 1 h, 10 µM [4] was > 50%, the Activity [5] was “inactive” and the inhibition [6] was “inactive”.
